According to ChEMBL document CHEMBL4390648, “Chemical synthesis, crystal structure, versatile evaluation of their biological activities and molecular simulations of novel pyrithiobac derivatives” (Eur J Med Chem, 2019):
Converted amounts (≈) assume the structure as drawn.

What was measured:
Echinochloa crus-galli [1] = assay: Post-emergence herbicidal activity against Echinochloa crus-galli assessed as reduction in growth at 300g/ha measured after 24 days by green house pot method relative to control; assay type: functional; details: 576 h
Digitaria adscendens [2] = assay: Post-emergence herbicidal activity against Digitaria adscendens assessed as reduction in growth at 300g/ha measured after 24 days by based green house pot method relative to control; assay type: functional; details: 576 h
Candida albicans [3] = assay: Inhibition of Candida albicans AHAS catalytic subunit at 10 uM using pyruvate as substrate measured after 30 mins by colorimetric method relative to control
Method in brief: (§1)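 Colorimetric assay in 50 mM potassium phosphate pH 7.0 with 50 mM pyruvate, 1 mM thiamine diphosphate, 10 mM MgCl2 and 10 μM FAD. Incubated 30 min at 37 °C for plant AHAS and 30 °C for fungal AHAS. Acetolactate formed was then quantified.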

[4] = system: Severe acute respiratory syndrome-related coronavirus; assay: Inhibition of SARS coronavirus M protease using AVLQSGFRKK as substrate at 20 uM by FRET assay relative to control
Method in brief: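 Purified SARS-CoV Mpro assayed by FRET. Protein, compound and substrate were preheated at 37 °C and oscillated. Fluorescence (ex 320/em 405 nm) was read every 5 s for 200 reads.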

Candida albicans [5] = assay: Antifungal activity against Candida albicans isolate g5 grown in RPMI 1640 medium incubated for 24 hrs by microdilution method; assay type: functional; details: isolate g5, 24 h
Method in brief: (§2)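 C. albicans standard strain SC5314 and clinical isolates g5 and 17# tested by broth microdilution in YNB or RPMI 1640 medium. Plates incubated at 35 °C for up to 72 h, with visual readings taken at 24 h. MIC taken as the lowest concentration preventing visible growth.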

Candida albicans [6] = assay: Antifungal activity against Candida albicans isolate g5 grown in YNB medium incubated for 24 hrs by microdilution method; assay type: functional; details: isolate g5, 24 h; method in brief: as §2
Candida albicans [7] = assay: Antifungal activity against Candida albicans isolate 17 grown in YNB medium incubated for 24 hrs by microdilution method; assay type: functional; details: isolate 17, 24 h; method in brief: as §2
Digitaria adscendens [8] = assay: Pre-emergence herbicidal activity against Digitaria adscendens assessed as reduction in growth at 300g/ha measured after 24 days by green house pot method relative to control; assay type: functional; details: 576 h
Candida albicans [9] = assay: Antifungal activity against Candida albicans SC5314 grown in RPMI 1640 medium incubated for 24 hrs by microdilution method; assay type: functional; details: SC5314, 24 h; method in brief: as §2
Arabidopsis thaliana [10] = assay: Inhibition of Arabidopsis thaliana AHAS catalytic subunit using pyruvate as substrate at 100 uM measured after 30 mins by colorimetric method relative to control; method in brief: as §1
Sclerotinia sclerotiorum = assay: Antifungal activity against Sclerotinia sclerotiorum assessed as reduction in growth at 50 mg/l by mycelium growth rate method relative to control; assay type: functional
Method in brief: (§3)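 Mycelium growth rate method against S. sclerotiorum, P. capsici, P. piricola, R. cerealis, W. anthracnose and R. bakanae. Each compound tested at 50 mg/L, with chlorothalonil and PTB as controls. Relative inhibitory ratio (%) calculated from mycelial growth.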

Ceratobasidium cereale [11] = assay: Antifungal activity against Rhizoctonia cerealis assessed as reduction in growth mycelium growth rate method relative to control; assay type: functional, organism-based
Method in brief: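 EC50 against R. cerealis derived from mycelium growth-rate inhibition over a concentration series, using a probit fit: Probit = m(log10[I] − log10[EC50]) + 5.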

Amaranthus retroflexus [12] = assay: Pre-emergence herbicidal activity against Amaranthus retroflexus assessed as reduction in growth at 300g/ha measured after 24 days by green house pot method relative to control; assay type: functional; details: 576 h
Colletotrichum = assay: Antifungal activity against Colletotrichum (W. anthracnose) assessed as reduction in growth at 50 mg/l by mycelium growth rate method relative to control; assay type: functional; method in brief: as §3
[13] = system: Brassica rapa subsp. oleifera; assay: Post-emergence herbicidal activity against Brassica campestris assessed as reduction in growth at 300g/ha measured after 24 days by green house pot method relative to control; assay type: functional; details: 576 h
Candida albicans [14] = assay: Antifungal activity against Candida albicans SC5314 grown in YNB medium incubated for 24 hrs by microdilution method; assay type: functional; details: SC5314, 24 h; method in brief: as §2
Candida albicans [15] = assay: Inhibition of Candida albicans AHAS catalytic subunit at 100 uM using pyruvate as substrate measured after 30 mins by colorimetric method relative to control; method in brief: as §1
[16] = system: Brassica rapa subsp. oleifera; assay: Herbicidal activity against Brassica campestris L assessed as inhibition of rape root growth at 100 mg/l root growth incubated for 48 hrs relative to control; assay type: functional
Method in brief: (§4)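 Rape seeds soaked in distilled water for 4 h, then placed on filter paper wetted with inhibitor solution, 15 seeds per 6-cm dish. Germinated in the dark at 28 °C for 48 h. Mean length of 10 roots per plate measured.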

[17] = system: Botryosphaeria berengeriana; assay: Antifungal activity against Physalospora pyricola assessed as reduction in growth at 50 mg/l by mycelium growth rate method relative to control; assay type: functional; method in brief: as §3
Echinochloa crus-galli [18] = assay: Pre-emergence herbicidal activity against Echinochloa crus-galli assessed as reduction in growth at 300g/ha measured after 24 days by green house pot method relative to control; assay type: functional; details: 576 h
Amaranthus retroflexus [19] = assay: Post-emergence herbicidal activity against Amaranthus retroflexus assessed as reduction in growth at 300g/ha measured after 24 days by green house pot method relative to control; assay type: functional; details: 576 h
Fusarium fujikuroi = assay: Antifungal activity against Gibberella fujikuroi assessed as reduction in growth at 50 mg/l by mycelium growth rate method relative to control; assay type: functional; method in brief: as §3
Ceratobasidium cereale [20] = assay: Antifungal activity against Rhizoctonia cerealis assessed as reduction in growth at 50 mg/l by mycelium growth rate method relative to control; assay type: functional; method in brief: as §3
Arabidopsis thaliana [21] = assay: Inhibition of Arabidopsis thaliana AHAS catalytic subunit using pyruvate as substrate at 10 uM measured after 30 mins by colorimetric method relative to control; method in brief: as §1
[22] = system: Brassica rapa subsp. oleifera; assay: Herbicidal activity against Brassica campestris L assessed as inhibition of rape root growth at 10 mg/l root growth incubated for 48 hrs relative to control; assay type: functional; method in brief: as §4
[23] = system: Brassica rapa subsp. oleifera; assay: Pre-emergence herbicidal activity against Brassica campestris assessed as reduction in growth at 300g/ha measured after 24 days green house pot method relative to control; assay type: functional; details: 576 h
Candida albicans [24] = assay: Antifungal activity against Candida albicans isolate 17 grown in RPMI 1640 medium incubated for 24 hrs by microdilution method; assay type: functional; details: isolate 17, 24 h; method in brief: as §2
Phytophthora capsici = assay: Antifungal activity against Phytophthora capsici assessed as reduction in growth at 50 mg/l by mycelium growth rate method relative to control; assay type: functional; method in brief: as §3

**Q.** Which inhibition at 300 g/ha (Echinochloa crus-galli [1]) does the source give for `COc1cc(OC)nc(Sc2cccc(Cl)c2C(=O)O)n1` [PYRITHIOBAC] here?
**A.** 59.5%

**Q.** What about the inhibition at 300 g/ha (Digitaria adscendens [2]) of the same compound?
**A.** 36.6%

**Q.** And the inhibition (Candida albicans [3])?
**A.** 20%

**Q.** What about the inhibition [4] of the same compound?
**A.** 12.2%

**Q.** And the MIC (Candida albicans [5])?
**A.** > 100 µg/mL

**Q.** And the MIC (Candida albicans [6])?
**A.** > 100 µg/mL

**Q.** What about the MIC (Candida albicans [7]) of the same compound?
**A.** > 100 µg/mL

**Q.** What about the inhibition at 300 g/ha (Digitaria adscendens [8]) of the same compound?
**A.** 63.8%

**Q.** And the MIC (Candida albicans [9])?
**A.** > 100 µg/mL

**Q.** And the inhibition (Arabidopsis thaliana [10])?
**A.** 100%

**Q.** What about the inhibition at 50 µg/mL (Sclerotinia sclerotiorum) of the same compound?
**A.** 64.8%

**Q.** What about the EC50 (Ceratobasidium cereale [11]) of the same compound?
**A.** 15.4 µg/mL (≈ 47.1 µM)

**Q.** What about the inhibition at 300 g/ha (Amaranthus retroflexus [12]) of the same compound?
**A.** 96.3%

**Q.** And the inhibition at 50 µg/mL (Colletotrichum)?
**A.** 45.3%

**Q.** And the inhibition at 300 g/ha [13]?
**A.** 92.3%

**Q.** And the MIC (Candida albicans [14])?
**A.** > 100 µg/mL

**Q.** What about the inhibition (Candida albicans [15]) of the same compound?
**A.** 40%

**Q.** And the “inhibition (INH)” value [16]?
**A.** 97%

**Q.** And the inhibition at 50 µg/mL [17]?
**A.** 60.3%

**Q.** And the inhibition at 300 g/ha (Echinochloa crus-galli [18])?
**A.** 63.4%

**Q.** What about the inhibition at 300 g/ha (Amaranthus retroflexus [19]) of the same compound?
**A.** 61.2%

**Q.** What about the inhibition at 50 µg/mL (Fusarium fujikuroi) of the same compound?
**A.** 12.6%

**Q.** And the inhibition at 50 µg/mL (Ceratobasidium cereale [20])?
**A.** 86.9%

**Q.** And the inhibition (Arabidopsis thaliana [21])?
**A.** 96%

**Q.** And the “inhibition (INH)” value [22]?
**A.** 90.2%

**Q.** What about the inhibition at 300 g/ha [23] of the same compound?
**A.** 95.2%

**Q.** And the MIC (Candida albicans [24])?
**A.** > 100 µg/mL

**Q.** And the inhibition at 50 µg/mL (Phytophthora capsici)?
**A.** 44.7%
